Laboratory results taken from article PMC3880621 (Journal of medicinal chemistry, 2013).

Assays:
HUVECs = assay: MTT cell viability assay, HUVECs; assay type: cell-based, human; details: 48 h, 25-100 μM, n = 1
Outline: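 HUVECs kept in endothelial growth medium at 37°C, 5% CO2, 80% humidity. Seeded at 8,000–10,000 per well, grown overnight, then treated 48 h across a concentration range (prodrugs 0–200 μM). MTT (2 mg/mL solution) added for 1 h at 37°C; medium removed, formazan dissolved in DMSO, absorbance read at 550 nm. One experiment, at least triplicate wells.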

Guinea pig serum = assay type: in vitro ADME; details: pH 7.4, 37°C; for first-order rate constant k2 of loss of 241 nm peak: 2% guinea pig serum, second, slow process
Outline: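 Test compound added from a 1000× DMSO stock to 50 μM DTPA in Ca/Mg-free DPBS, pH 7.4, with 2% guinea pig serum at 37°C; blank was buffer plus serum. UV spectra taken every second for 600 s, then every 60–120 s; total scan 2500 s to 62 h. Rate constants from fitting A = ΔAe^(−kt) + A∞.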

Stomach ulcerogenicity = assay type: in vivo, Sprague-Dawley rats; details: rats; for ulcer index: 1.38 mmol/kg p.o., 6 h post-administration; for ulcerogenicity compared to control: 1.38 mmol/kg
Outline: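 Sprague-Dawley rats fasted 24 h with water available, then dosed orally at 1.38 mmol/kg suspended in 1.2 mL 1% methylcellulose; controls received vehicle. Killed by CO2 at 6 h; stomachs removed onto ice and lesions inspected under a magnifier, scored by size. Ulcer index = summed ulcer length per stomach, averaged over the animals in the group.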

[1] = assay type: physicochemical; details: for rate of decomposition of NONO-salicylate derivatives: spontaneous, pH not printed at the place
[2] = test system: isolated murine ventricular myocytes; assay type: cell-based, mouse; details: 500 μM
COX-2 = assay: PGE2 levels in A549 cells; assay type: cell-based, human; details: 25 and 50 μM, 24 h
Outline: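 A549 cells grown in RPMI 1640 with 10% FBS and penicillin/streptomycin. Seeded at 50,000 per well, grown 12 h, then given test compound at 25 or 50 μM (0.1% DMSO) for 24 h at 37°C. Supernatant PGE2 measured by competitive EIA (AChE tracer plus monoclonal antibody, overnight at 4°C), developed with Ellman's reagent, absorbance at […]. Triplicate.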

GAPDH = GAPDH (Homo sapiens, UniProt P04406); assay: GAPDH activity in A549 cells; assay type: cell-based; details: 100 μM, 1 h
Sequence of GAPDH (P04406 whole entry): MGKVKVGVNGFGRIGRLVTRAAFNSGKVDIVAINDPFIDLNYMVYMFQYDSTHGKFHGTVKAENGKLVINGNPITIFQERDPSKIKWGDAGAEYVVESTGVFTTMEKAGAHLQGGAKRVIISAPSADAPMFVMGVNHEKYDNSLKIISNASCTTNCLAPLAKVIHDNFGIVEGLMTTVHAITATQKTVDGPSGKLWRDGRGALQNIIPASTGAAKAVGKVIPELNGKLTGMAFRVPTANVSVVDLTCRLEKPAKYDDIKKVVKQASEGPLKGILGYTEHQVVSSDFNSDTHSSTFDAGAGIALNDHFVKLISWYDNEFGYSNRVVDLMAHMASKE
Outline: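 A549 cells, seeded at 30,000 per well and grown overnight, exposed to test compound at 100 μM for 1 h at 37°C. Cells lysed in kit lysis buffer for 20 min at 4°C. Lysate mixed with kit mastermix; fluorescence read at 570 nm with excitation at 540 nm. Triplicate; mean ± SD; one-way ANOVA versus untreated control.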

[3] = Fetal bovine serum induced hydrolysis, followed spectrophotometrically; assay type: in vitro ADME; details: pH 7.4, 37°C, n = 1
[4] = test system: various cancer cells lines; details: read-out: IC50 (cytotoxicity); cited from earlier work
[5] = pH 7.4, PBS with 50 μM DTPA, 37°C

SMILES	rate of decomposition of NONO-salicylate derivatives [1]	rate constant of hydrolysis/decomposition at pH 10 ([1]; pH 10, 37°C)	effect on viability of HUVECs (HUVECs)	first-order rate constant k2 of loss of 241 nm peak (Guinea pig serum)	ulcer index (Stomach ulcerogenicity)	ulcerogenicity compared to control (Stomach ulcerogenicity)	first-order rate constant of decomposition at 241 nm [1, 5]	further results
CCN(CC)/[N+]([O-])=N/OCOC(=O)c1ccccc1OC(C)=O [DEA/NO-aspirin, O^2-(Acetylsalicyloyloxymethyl)-1-(N,N-diethylamino)-diazen-1-ium-1,2-diolate]			no effect on viability up to 100 μM	(1.1 ± 0.6) × 10^−3 s^−1	0	not significantly increased compared to control	5.3e-06 s⁻¹	rate constant of initial growth near 250 nm (production of DEA/NO) ([1]; pH 10, 37°C): (4.5 ± 0.6) × 10^−5 s^−1
CCN(CC)/[N+]([O-])=N/OCOC(=O)c1ccccc1O [DEA/NO-salicylate, O^2-(2-hydroxybenzoyloxymethyl)-1-(N,N-diethylamino)-diazen-1-ium-1,2-diolate]	3.1e-05 s⁻¹							
CC(=O)Oc1ccccc1C(=O)OCO/N=[N+](\[O-])NC(C)C [IPA/NO-aspirin, O^2-(Acetylsalicyloyloxymethyl)-1-(N-isopropylamino)-diazen-1-ium-1,2-diolate]		(3.5 ± 0.8) × 10^−3 s^−1	no effect on viability up to 100 μM	(6.5 ± 0.12) × 10^−4 s^−1		not significantly increased compared to control	(2.6 ± 0.2) × 10^−5 s^−1	change of time of half-relaxation from peak shortening ([2]; mean ± SEM): −17 ± 3%; increase in sarcomere shortening from control ([2]; n = 12, mean ± SEM): +201 ± 18%; PGE2 levels (COX-2): decreased most significantly; inhibition of GAPDH activity (GAPDH): highest; rate constant of decomposition with FBS [3]: 2.7e-05 s⁻¹
CC(=O)Oc1ccccc1C(=O)O [aspirin, acetylsalicylic acid, reference compound]		(1.6 ± 0.5) × 10^−4 s^−1			57.4 ± 3.1			rate of hydrolysis in the presence of guinea pig serum (Guinea pig serum; guinea pig serum): (4.7 ± 0.17) × 10^−4 s^−1; IC50 [4]: > 1000 µM; first-order rate constant of spontaneous hydrolysis at 295 nm [1, 5]: 9.8e-06 s⁻¹

More lines, main results first:

rate of decomposition of NONO-salicylate derivatives [1]	rate constant of hydrolysis/decomposition at pH 10 ([1]; pH 10, 37°C)	SMILES	effect on viability of HUVECs (HUVECs)	first-order rate constant k2 of loss of 241 nm peak (Guinea pig serum)	ulcer index (Stomach ulcerogenicity)	ulcerogenicity compared to control (Stomach ulcerogenicity)	first-order rate constant of decomposition at 241 nm [1, 5]	further results
	4.1 × 10^−4 s^−1	CC(C)N/[N+]([O-])=N/[O-].[Na+] [IPA/NO, sodium 1-(N-isopropylamino)diazen-1-ium-1,2-diolate, reference compound]						
7e-05 s⁻¹		CC(C)N/[N+]([O-])=N/OCOC(=O)c1ccccc1O [IPA/NO-salicylate, O^2-(2-hydroxybenzoyloxymethyl)-1-(N-isopropylamino)-diazen-1-ium-1,2-diolate]						
